Compound activity: PubChem, several laboratories
SMARCA2 activ = increases SMARCA2 function in MMTV reporter cells; MG213 cells, MMTV-luciferase reporter, dexamethasone, overnight; activation, % at 9.1 µM; 370,000 tested, 1% active; AID 652017; in the data active means activation above about 7.8%;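 further: 0% = vehicle wells and 100% = reference activator wells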
AHR act = human AHR activation. AHR-responsive luciferase reporter cells, luminescence. activation, % at 5 µM. 320,000 tested, 2.5% active; in the data active means activation above about 47%;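 further: 0% = vehicle wells and 100% = reference agonist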
Target sequence (P35869 whole entry, looked up): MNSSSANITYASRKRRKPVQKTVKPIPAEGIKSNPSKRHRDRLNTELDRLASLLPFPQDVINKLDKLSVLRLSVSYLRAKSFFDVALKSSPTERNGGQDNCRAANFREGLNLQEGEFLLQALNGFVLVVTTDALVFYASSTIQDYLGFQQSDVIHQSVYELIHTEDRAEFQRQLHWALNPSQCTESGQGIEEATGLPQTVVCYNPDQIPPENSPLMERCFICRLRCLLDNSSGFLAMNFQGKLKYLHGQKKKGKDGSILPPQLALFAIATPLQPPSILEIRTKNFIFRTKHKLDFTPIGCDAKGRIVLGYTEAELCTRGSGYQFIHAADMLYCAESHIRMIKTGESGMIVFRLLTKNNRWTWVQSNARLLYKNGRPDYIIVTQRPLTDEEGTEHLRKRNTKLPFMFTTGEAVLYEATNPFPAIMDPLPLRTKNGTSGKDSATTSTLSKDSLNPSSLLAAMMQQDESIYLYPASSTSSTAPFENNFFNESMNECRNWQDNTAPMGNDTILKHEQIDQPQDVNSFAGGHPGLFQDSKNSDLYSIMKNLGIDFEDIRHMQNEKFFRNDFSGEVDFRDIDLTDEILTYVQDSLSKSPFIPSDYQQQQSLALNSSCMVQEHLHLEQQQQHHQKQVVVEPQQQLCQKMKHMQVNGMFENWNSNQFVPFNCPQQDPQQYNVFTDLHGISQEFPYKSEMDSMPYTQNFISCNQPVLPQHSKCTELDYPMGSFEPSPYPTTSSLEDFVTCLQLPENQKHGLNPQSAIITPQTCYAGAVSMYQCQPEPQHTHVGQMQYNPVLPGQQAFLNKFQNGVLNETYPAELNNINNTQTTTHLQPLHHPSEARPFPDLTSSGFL
Tb MetRS inh = blocks T. brucei methionyl-tRNA synthetase activity | inhibition, % at 11.9 µM | AID 624268 | purified T. brucei MetRS, ATP depletion, Kinase-Glo luminescence | 360,000 tested, 0.4% active;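 active means inhibition above a per-plate cutoff of the control wells' mean inhibition plus 3 SD, cut at about 5.5% in these data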;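 further: 0% = DMSO wells median and 100% = median of wells with control inhibitor compound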
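Material: parasite MetRS enzyme / Replication: singlicate, one well per compound / Signal: luminescence of leftover ATP / Schedule: 2 h aminoacylation at 25 °C after 15 min preincubation / Medium: HEPES-MgCl2-KCl buffer plus DTT, spermine, BSA, pyrophosphatase / Doses: 11.9 µM single point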
Efflux pump mplx = antifungal efflux pump inhibition, Nile Red retention | S. cerevisiae Candida pump triplex | inhibition, % at 10 µM | 330,000 tested, 0.44% active | AID 485275;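 active means plate passing quality check with inhibition over a set limit, or well fluorescence over plate mean plus 4 SD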;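 further: Nile Red retained in pooled yeast measured as flow cytometry median fluorescence; 0% = buffer negative control and 100% = Enniatin B positive control; higher means more Nile Red kept so more efflux inhibition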
H9c2 TAG inh = inhibitors of triacylglycerol accumulation. H9c2 cells, Nile Red lipid (TAG) fluorescence; cells loaded with 200 µM oleic acid. 230,000 tested, 0.66% active. inhibition, % at 12.5 µM;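 active means pattern-corrected inhibition of lipid staining of at least 50% with the nuclear-stain viability signal not falling by more than 50%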;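 further: 0% = DMSO wells and 100% = triacsin C control wells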
Numbers without * were called inactive; · = not tested or not shown. An excerpt weighted towards active compounds, which were near 4.1% of everything screened.

SMILES	SMARCA2 activ	AHR act	Tb MetRS inh	Efflux pump mplx	H9c2 TAG inh
Cn1cccc1C1C=C(c2ccc(C(C)(C)C)cc2)Nc2ncnn21 (stereo unspecified)	1.0	66.5*	-0.1	0.2	·
COc1cc(NC(=O)C/C(C)=N/NC(=O)Cc2ccc(Cl)cc2)c(OC)cc1Cl	-2.9	81.0*	0.1	-0.5	·
CC(C)CN=CC1=C(O)c2ccccc2C1=O	0.8	3.3	-0.1	-0.1	0.6
Cc1cccc(N(Cc2ccccc2)C(=O)CCl)c1	-10.3	·	0.3	·	68.4*
O=C(CSC1=NNC(c2ccccn2)S1)Nc1ccc(C(F)(F)F)cc1 (stereo unspecified)	3.7	53.3*	-0.9	-0.1	32.2
Cn1c(=O)oc2ccc(S(=O)(=O)Nc3ccc(Cl)cc3[N+](=O)[O-])cc21	-3.1	·	·	·	·
CC(=O)Nc1nc2c(s1)CCc1ccccc1-2	1.5	43.5	-0.4	0.2	·
CCOC(=O)[C@]12CCCCC/C=C\1N(Cc1ccc(OC)cc1)C(=O)[C@H]2CC(=O)NCc1ccccc1	-0.8	·	·	·	·
O=C(Nc1ccc(C(F)(F)F)cc1)c1ccccc1	4.0	53.3*	-0.1	0.1	-7.7
CC(=O)c1cc2c(cc1NC(=O)Nc1cccc(Cl)c1)OCCO2	0.7	58.3*	-0.6	0.1	12.8
Cc1ccccc1Oc1nc(-c2ccccn2)nc2ccccc12	-1.2	5.8	-0.1	0.1	57.2*
COc1ccc(OC)c(/C=N/N(C)c2ccccc2)c1	0.4	-2.9	-0.2	0.0	·
CCCCNC(=O)NCC1CCN(Cc2ccc(OC)cc2)CC1	5.7	·	·	·	·
Cc1ccccc1-c1ccc2c(c1)[C@@H]1C[C@H](N(C)C(=O)Nc3ccccc3)[C@H]([C@H](C)O)CN1CC2	-2.6	·	·	·	·
CCC(=O)NC(c1cc(Cl)c2cccnc2c1O)C1CC1 (stereo unspecified)	-1.6	13.7	0.2	0.0	52.2*
CCCN1CCCCC(NC(=O)c2ccccc2OC)C1=O (stereo unspecified)	0.0	·	·	·	·
CC(=NCc1cccnc1)C1=C(O)c2ccccc2C1=O	-3.6	74.4*	0.4	-0.1	15.8
CC1Oc2ccccc2OC1C(=O)Nc1ccccn1 (stereo unspecified)	-2.9	68.2*	-0.5	0.0	-24.9
COc1cc(-c2nc3ccccc3c(=O)n2N)cc(OC)c1OC	3.4	16.1	-0.4	-0.3	-3.1
COC(=O)N/N=C\c1ccc(OC/C=C/c2ccccc2)c(OC)c1	-0.8	51.2*	0.0	-0.1	3.1
CCn1c2ccccc2c2cc(NC(=O)COC(=O)c3cccc(OC)c3)ccc21	-2.8	·	·	·	·
O=C1OCC/C1=C\c1ccc2c(c1)OCO2	2.3	10.0	-1.1	0.0	·
Cc1ccc(NC(=S)/N=C(\N)Nc2nc(C)c3ccccc3n2)cc1C	-3.5	47.9*	-0.2	-7.4	·
Cc1ccc(Sc2ccc(NC(=O)c3ccc(S(C)(=O)=O)cc3Cl)cc2)cc1	1.6	47.8*	0.4	0.2	·
C#CCOc1ccccc1C(=O)NNc1ccc([N+](=O)[O-])cc1[N+](=O)[O-]	-1.7	·	·	·	·
SMILES	SMARCA2 activ	AHR act	Tb MetRS inh	Efflux pump mplx	H9c2 TAG inh
COc1nc(-c2ccccc2)ccc1-c1noc(-c2cccs2)n1	2.2	52.1*	0.1	-0.1	-28.1
COc1ccc(OC)c2sc(NC(=O)CCSc3ccccc3)nc12	-0.1	58.9*	-1.0	0.1	19.9
COc1ccc(Cc2nnc(SCC(=O)Nc3ccc(C)cc3)n(N)c2=O)cc1	-4.8	26.0	0.1	-0.1	58.9*
O=C(Nc1cccc2ccccc12)/C(Cl)=C/c1ccccc1	4.5	67.6*	-0.3	0.0	17.9
O=C1/C(=C/c2cccnc2)CCc2c1[nH]c1ccccc21	-4.8	72.8*	1.2	-0.5	-3.7
Nn1c(SCC(=O)Nc2ccc(Br)cn2)nnc1-c1n[nH]c2c1CCC2	0.7	·	·	·	·
COC(=O)/C(=C/Nc1cccc2ccccc12)[N+](=O)[O-]	3.0	61.7*	-1.2	0.0	·
COc1ccc(NC(=O)c2ccccc2)cc1	7.0	1.1	-0.4	-0.2	-8.6
O=C1CC(N2CCCN(Cc3ccccc3)CC2)=NC(=O)N1c1ccc(Br)cc1	-2.8	·	·	·	·
CCn1c2ccccc2c2cc(NC(=O)CSc3nnc(-c4ccc(OC)cc4)n3N)ccc21	-7.1	48.5*	-0.5	-0.1	·
CCc1nc(NCc2cccnc2)c2oc3ccccc3c2n1	0.1	64.1*	-0.7	-0.1	·
C=CCN1[C@H](C#N)[C@@H](c2ccc(C#Cc3ccccc3OC)cc2)[C@H]1CO	1.5	·	·	·	·
Cc1occc1-c1nnc(SCCCC(=O)c2ccc(F)cc2)n1C	-3.6	-2.4	-1.0	0.0	0.2
O=C1C(C=NCCCn2ccnc2)=C(O)c2ccccc21	-3.1	47.6*	-0.2	0.2	13.4
COc1cccc(Nc2ncnc3sccc23)c1	-0.8	52.0*	-0.6	0.1	·
COc1cc(/C=N/N2C(=O)CSC2=S)ccc1O	0.2	15.0	0.1	0.1	-5.0
O=C(NS(=O)(=O)c1ccccc1[N+](=O)[O-])[C@H]1O[C@@H](n2ccc(=O)[nH]c2=O)[C@H](O)[C@@H]1O	-3.3	·	·	·	·
COC(=O)c1ccc(NC(=O)c2cnc3scc(C)n3c2=O)cc1	·	-1.5	·	0.2	·
S=C(c1ccc(-c2ccc(Br)cc2)o1)N1CCOCC1	0.4	10.9	-0.2	0.0	3.6
COc1ccc(NC(=S)N2CCC(c3nc4ccccc4[nH]3)CC2)c(OC)c1	0.2	1.0	0.3	-0.1	·
Cc1ccc(N2CCN(c3ccc(NCc4nc5ccccc5n4C)cc3)CC2)cc1	-1.3	65.9*	-1.0	0.3	·
CCCC(C)NC(=O)CSc1nc2ccc(C)cc2[nH]1 (stereo unspecified)	-3.2	51.0*	0.3	-0.1	-2.0
COc1ccccc1NC(=O)c1c([N+](=O)[O-])cnn1C	0.5	61.2*	-0.7	-0.1	0.0
COC(=O)C1=C(C)N(C)C(=NCc2ccc(OC)cc2)NC1c1ccc(Cl)cc1 (stereo unspecified)	-4.4	·	·	·	·
Cc1cc(NC(=O)c2ccc3nccnc3c2)ccc1Br	2.0	63.9*	0.5	0.0	-1.4
COC(=O)C1=C(C)N(Cc2ccccc2C(F)(F)F)C(=NCc2ccc3c(c2)OCO3)NC1CCc1ccccc1 (stereo unspecified)	-4.9	·	·	·	·
